According to ChEMBL document CHEMBL1140052, “Novel insight in structure-activity relationship and bioanalysis of P-glycoprotein targeting highly potent tetrakishydroxymethyl substituted 3,9-diazatetraasteranes” (J Med Chem, 2008):
Calls of active or inactive are those of the source. No cut-off for these calls is given here.

Experiments:
[1] = system: L5178Y; assay: Inhibition of P-glycoprotein expressed in mouse L5178Y cells measured by rhodamine 123 uptake assessed as fluorescence activity ratio relative to wild type mouse L5178 cells at 1 uM; type: cell-based
Outline: (§1)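 Mouse T lymphoma parental L5178 and P-gp-expressing L5178Y cells at 2 × 10^6 cells/mL in serum-free McCoy's 5A medium. Compound added from DMSO stock, 10 min at rt. Rhodamine 123 then added (final 5.2 µM), 20 min at 37 °C. Two PBS washes, 1 × 10^4 cells read by flow cytometry. Ratio = subline/parental fluorescence, each corrected to its untreated control.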

[2] = system: L5178Y; assay: Inhibition of P-glycoprotein expressed in mouse L5178Y cells measured by rhodamine 123 uptake assessed as fluorescence activity ratio relative to wild type mouse L5178 cells at 10 uM; type: cell-based; outline: as §1
[3] = species on record: Homo sapiens; assay: Induction of p-glycoprotein expression in human EPG 85-257 cells after 72 hrs by Western blot analysis; type: functional, cell-based
Outline: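 Gastric carcinoma cells seeded at 5 × 10^5 cells/well and cultured 72 h with compound. Cells washed twice, proteins extracted with Triton X-100 and denatured 10 min at 95 °C. Protein quantified by amido black at 630 nm. 20 µg run on SDS-PAGE (4% stacking/6% resolving) and blotted. Probed with C219 (1:100) and peroxidase anti-mouse IgG (1:10000), chemiluminescence read-out. Anti-actin (1:50000) as loading control.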

Row | Compound | Ratio [1] | Ratio [2] | Activity [3]
1 | OC[C@]12C3N(Cc4ccccc4)C4[C@](CO)(C5N(Cc6ccccc6)C1[C@]3(CO)[C@@H](c1ccccc1)[C@@]45CO)[C@@H]2c1ccccc1 | 4.1 | 29 | –
2 | OC[C@]12C3N(Cc4ccccc4)C4[C@](CO)(C5N(Cc6ccccc6)C1[C@]3(CO)[C@H](c1ccc(OCc3ccccc3)cc1)[C@@]45CO)[C@H]2c1ccc(OCc2ccccc2)cc1 | 3.3 | 47 | –
3 | OC[C@]12C3N(Cc4ccc(OCc5ccccc5)cc4)C4[C@](CO)(C5N(Cc6ccc(OCc7ccccc7)cc6)C1[C@]3(CO)[C@H](c1ccccc1)[C@@]45CO)[C@H]2c1ccccc1 | 2.3 | 28 | –
4 | COc1ccc(CCN(C)CCCC(C#N)(c2ccc(OC)c(OC)c2)C(C)C)cc1OC (configuration not stated) | 2.1 | 4.1 | –
5 | OC[C@]12C3N(Cc4cccc(OCc5ccccc5)c4)C4[C@](CO)(C5N(Cc6cccc(OCc7ccccc7)c6)C1[C@]3(CO)[C@@H](c1ccccc1)[C@@]45CO)[C@@H]2c1ccccc1 | 117 | 205 | –
6 | COc1ccc(CN2C3[C@]4(CO)C5N(Cc6ccc(OC)cc6)C6[C@](CO)(C2[C@@]6(CO)[C@@H](c2ccccc2)[C@@]35CO)[C@H]4c2ccccc2)cc1 | 3.5 | 13 | –
7 | OC[C@]12C3N(Cc4ccccc4)C4[C@](CO)(C5N(Cc6ccccc6)C1[C@]3(CO)[C@H](c1cccc(OCc3ccccc3)c1)[C@@]45CO)[C@H]2c1cccc(OCc2ccccc2)c1 | 65 | 125 | –
8 | COc1ccc([C@H]2[C@@]3(CO)C4N(Cc5ccccc5)C5[C@]2(CO)C2N(Cc6ccccc6)C3[C@]4(CO)[C@H](c3ccc(OC)cc3)[C@@]52CO)cc1 | 4.3 | 57 | inactive
